From ChEMBL document CHEMBL1133664, “Synthesis and evaluation of hydroxylated polyamine analogues as antiproliferatives” (J Med Chem, 2000)

Experiments:
L1210 [1] = experiment: Putrescine(PUT) levels in L1210 cells after 48 hr of treatment with the compound at the dose of 0.75 uM; assay type: functional, Mus musculus
In short: (§1)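 Log-phase L1210 cells treated 48 h, washed twice in ice-cold incomplete medium, extracted with 0.6 N perchloric acid and freeze-fractured three times. Polyamines are quantified by HPLC. PUT, SPD and SPM are expressed as percent of untreated control.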

L1210 [2] = experiment: Spermine(SPM) levels in L1210 cells after 48 hr of treatment with the compound at the dose of 10 uM; assay type: functional, Mus musculus; in short: as §1
L1210 [3] = experiment: Spermidine(SPD) levels in L1210 cells after 48 hr of treatment with the compound at the dose of 0.15 uM; assay type: functional, Mus musculus; in short: as §1
[4] = target: T1, Ornithine decarboxylase (Mus musculus) (UniProt P00860); experiment: Effect of compound on Ornithine decarboxylase (ODC) […] in L1210 cells; assay type: cell-based
T1 sequence (whole entry): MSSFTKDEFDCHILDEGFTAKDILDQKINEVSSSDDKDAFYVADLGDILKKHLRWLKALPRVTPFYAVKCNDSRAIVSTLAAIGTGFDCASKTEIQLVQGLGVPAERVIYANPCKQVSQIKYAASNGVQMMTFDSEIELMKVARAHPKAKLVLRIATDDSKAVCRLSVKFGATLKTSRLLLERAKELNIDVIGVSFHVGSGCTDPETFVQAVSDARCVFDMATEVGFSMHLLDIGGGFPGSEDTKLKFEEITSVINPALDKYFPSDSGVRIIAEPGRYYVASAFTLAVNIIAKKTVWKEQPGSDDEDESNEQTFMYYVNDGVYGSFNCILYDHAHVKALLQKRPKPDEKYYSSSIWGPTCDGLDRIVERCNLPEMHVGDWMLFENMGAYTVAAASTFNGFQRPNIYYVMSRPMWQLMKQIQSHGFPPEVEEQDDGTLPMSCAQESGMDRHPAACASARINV
In short: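 L1210 cells treated 4 h at 1 µM, with an additional arm at 10 µM for 4 h. ODC activity is expressed as percent of untreated control. Each run includes untreated cells as negative control and a DEHSPM-treated positive control. Values are the mean of at least three experiments.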

L1210 [5] = experiment: Putrescine(PUT) levels in L1210 cells after 48 hr of treatment with the compound at the dose of 10 uM; assay type: functional, Mus musculus; in short: as §1
L1210 [6] = experiment: Effect of compound on Spermidine/Spermine N'-Acetyltransferase(SSAT) in L1210 cells; assay type: cell-based
In short: (§2)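 L1210 cells treated 48 h at 10 µM, or 2 µM for DENSPM. SSAT is quantified as [14C]-N1-acetylspermidine formed from spermidine and [14C]acetyl-CoA. Values are the mean of at least three experiments.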

L1210 [7] = experiment: Spermine(SPM) levels in L1210 cells after 48 hr of treatment with the compound at the dose of 0.75 uM; assay type: functional, Mus musculus; in short: as §1
L1210 [8] = experiment: Spermidine(SPD) levels in L1210 cells after 48 hr of treatment with the compound at the dose of 10 uM; assay type: functional, Mus musculus; in short: as §1
L1210 [9] = experiment: Spermine(SPM) levels in L1210 cells after 48 hr of treatment with the compound at the dose of 0.15 uM; assay type: functional, Mus musculus; in short: as §1
L1210 [10] = experiment: Spermidine(SPD) levels in L1210 cells after 48 hr of treatment with the compound at the dose of 0.75 uM; assay type: functional, Mus musculus; in short: as §1
[11] = system: S-adenosylmethionine decarboxylase (Mus musculus); experiment: Effect of compound on S-Adenosyl-methionine decarboxylase in L1210 cells; set-up: unit not given here
L1210 [12] = experiment: Putrescine(PUT) levels in L1210 cells after 48 hr of treatment with the compound at the dose of 0.15 uM; assay type: functional, Mus musculus; in short: as §1
L1210 [13] = experiment: Growth inhibition of L1210 cells was measured in the presence of nine different concentrations: 0,0.03,0.1,0.3,1,3,10,30, and 100 uM after 48 hours; assay type: functional, cell-based; conditions: Mus musculus, L1210, 48 h
In short: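 L1210 leukemia cells were kept in log growth in RPMI-1640 with 10% FBS, HEPES-MOPS and 1 mM aminoguanidine at 37 °C under 5% CO2. Cultures at 0.5-1.0 × 10^5 cells/mL were dosed with filtered aqueous compound and counted by Coulter counter at 48 h, then reseeded and counted again at 96 h.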

L1210 [14] = experiment: Putrescine(PUT) levels in L1210 cells after 48 hr of treatment with the compound at the dose of 100 MicroM; assay type: functional, Mus musculus; in short: as §1
L1210 [15] = experiment: Spermine(SPM) levels in L1210 cells after 48 hr of treatment with the compound at the dose of 100 uM; assay type: functional, Mus musculus; in short: as §1
L1210 [16] = experiment: Spermidine(SPD) levels in L1210 cells after 48 hr of treatment with the compound at the dose of 100 uM; assay type: functional, Mus musculus; in short: as §1
L1210 [17] = experiment: Effect of compound on Spermidine/Spermine N'-Acetyltransferase (SSAT) in L1210 cells; assay type: cell-based; in short: as §2
L1210 [18] = experiment: Ki was estimated by competitive inhibition of [3H]SPD transport by L1210 cells; assay type: functional, cell-based, Mus musculus
In short: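 L1210 cells incubated 20 min at 37 °C in medium with 1-10 µM [3H]spermidine, alone or with 10, 25 or 50 µM analogue. Cells are then washed with cold medium containing 1 mM SPD, digested in NaOH at 60 °C and counted by scintillation. Ki is taken from substrate-competitive inhibition kinetics; values are means of two or three experiments.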

L1210 [19] = experiment: Growth uM after 48 hours; assay type: functional, cell-based; conditions: Mus musculus, L1210, 48 h
L1210 [20] = experiment: Spermine(SPM) levels in L1210 cells after 48 hr of treatment with the compound at the dose of 2 uM; assay type: functional, Mus musculus; in short: as §1
L1210 [21] = experiment: Growth uM after 96 hours; assay type: functional, cell-based; conditions: Mus musculus, L1210, 96 h
L1210 [22] = experiment: Spermidine(SPD) levels in L1210 cells after 48 hr of treatment with the compound at the dose of 2 uM; assay type: functional, Mus musculus; in short: as §1
L1210 [23] = experiment: Putrescine(PUT) levels in L1210 cells after 48 hr of treatment with the compound at the dose of 2 uM; assay type: functional, Mus musculus; in short: as §1
L1210 [24] = experiment: Putrescine(PUT) levels in L1210 cells after 48 hr of treatment with the compound at the dose of 200 uMicroM; assay type: functional, Mus musculus; in short: as §1
L1210 [25] = experiment: Putrescine(PUT) levels in L1210 cells after 48 hr of treatment with the compound at the dose of 40 uM; assay type: functional, Mus musculus; in short: as §1
L1210 [26] = experiment: Spermidine(SPD) levels in L1210 cells after 48 hr of treatment with the compound at the dose of 40 uM; assay type: functional, Mus musculus; in short: as §1
L1210 [27] = experiment: Spermine(SPM) levels in L1210 cells after 48 hr of treatment with the compound at the dose of 200 uM; assay type: functional, Mus musculus; in short: as §1
L1210 [28] = experiment: Spermine(SPM) levels in L1210 cells after 48 hr of treatment with the compound at the dose of 40 uM; assay type: functional, Mus musculus; in short: as §1
L1210 [29] = experiment: Spermidine(SPD) levels in L1210 cells after 48 hr of treatment with the compound at the dose of 200 uM; assay type: functional, Mus musculus; in short: as §1
[30] = in the assay text read “1 uM” for “10 uM”

Structure (SMILES) | Activity (L1210 [2]) | Activity [4] | Activity (L1210 [5]) | Activity (L1210 [6]) | Activity (L1210 [8]) | Activity [11] | Ki (L1210 [18]) [nM] | IC50 (L1210 [19]) [nM] | IC50 (L1210 [21]) [nM] | also measured
CCNCCCCNCCCCNCCCCNCC [DIETHYLHOMOSPERMINE] | 57 | 7 | 3 | 110 | 1 | 41 |  |  |  | Activity (L1210 [1]): 49; Activity (L1210 [3]): 91; Activity (L1210 [7]): 101; Activity (L1210 [9]): 110; Activity (L1210 [10]): 40; Activity (L1210 [12]): 97
CCNCCCNCCCNCCCNCC [BIS(ETHYL)NORSPERMINE] |  | 7 |  |  |  | 42 |  |  |  | IC50 (L1210 [13]): 20000 nM; Activity (L1210 [14]): 0; Activity (L1210 [2]; [30]): 94; Activity (L1210 [5]; [30]): 66; Activity (L1210 [15]): 30; Activity (L1210 [8]; [30]): 46; Activity (L1210 [16]): 6; Activity (L1210 [17]): 1470
CCNC[C@H](O)CNCCCNC[C@@H](O)CNCC |  | 61 |  |  |  |  |  |  |  | 
CCNC[C@@H](O)CNCCCNC[C@H](O)CNCC |  | 35 |  |  |  |  |  |  |  | 
CCNCC[C@H](O)CNCCCCNC[C@@H](O)CCNCC [IVOSPEMIN] | 53 | 17 | 3 | 114 | 4 | 52 | 2400 | 2000 | 60 | Activity (L1210 [20]): 62; Activity (L1210 [22]): 11; Activity (L1210 [23]): 3
CCNCC[C@@H](O)CNCCCCNC[C@H](O)CCNCC |  | 55 |  | 102 |  | 68 | 1700 | 40000 | 80 | Activity (L1210 [24]): 4; Activity (L1210 [25]): 5; Activity (L1210 [26]): 19; Activity (L1210 [27]): 104; Activity (L1210 [28]): 107; Activity (L1210 [29]): 13
